According to ChEMBL document CHEMBL2375299, “Synthesis and structure-activity relationships of carboxylic acid derivatives of pyridoxal as P2X receptor antagonists” (Bioorg Med Chem, 2013):
The source made the active and inactive calls. No cut-off for these calls is given here.

What was measured:
[1] = Selectivity ratio of IC50 for mouse recombinant P2X1 receptor to IC50 for human recombinant P2X3 receptor
[2] = target: T1, P2X purinoceptor 7 (Homo sapiens) (UniProt Q99572); assay: Antagonist activity at human P2X7 receptor expressed in HEK293 cells assessed as inhibition of BzATP-induced ethidium bromide uptake at 10 uM after 120 mins by fluorimetric analysis; type: cell-based
T1 sequence (whole entry): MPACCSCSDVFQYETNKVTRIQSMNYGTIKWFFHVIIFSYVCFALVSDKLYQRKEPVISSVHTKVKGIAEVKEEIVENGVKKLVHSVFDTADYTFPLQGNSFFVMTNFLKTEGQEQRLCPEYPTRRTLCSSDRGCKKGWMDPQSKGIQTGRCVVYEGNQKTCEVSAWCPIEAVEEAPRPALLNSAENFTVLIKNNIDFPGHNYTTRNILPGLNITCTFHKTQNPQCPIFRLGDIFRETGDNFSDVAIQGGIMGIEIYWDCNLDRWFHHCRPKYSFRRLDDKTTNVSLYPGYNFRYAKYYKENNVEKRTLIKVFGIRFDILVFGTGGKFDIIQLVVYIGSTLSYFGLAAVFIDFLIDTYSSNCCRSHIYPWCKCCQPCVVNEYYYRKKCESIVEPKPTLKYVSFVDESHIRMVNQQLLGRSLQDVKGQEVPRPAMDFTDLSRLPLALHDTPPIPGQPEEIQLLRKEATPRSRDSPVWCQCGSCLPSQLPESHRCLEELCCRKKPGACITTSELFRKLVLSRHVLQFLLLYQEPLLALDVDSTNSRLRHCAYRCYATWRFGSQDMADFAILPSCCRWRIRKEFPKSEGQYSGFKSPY
Method in brief: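 HEK293 cells stably expressing hP2X7 were grown in DMEM with 10% FBS, trypsinized and resuspended at 2.5×10^6 cells/mL in HEPES/N-methyl-D-glucamine/KCl/glucose/0.5 mM CaCl2 buffer, pH 7.4, with 100 μM ethidium bromide. Cells were added at 2×10^5 per well to BzATP. After 120 min at 37 °C, ethidium fluorescence was read at ex 530 / em 590 nm.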

[3] = target: T2, P2X purinoceptor 1 (Mus musculus) (UniProt P51576); assay: Antagonist activity at mouse recombinant P2X1 receptor expressed in Xenopus oocytes assessed as inhibition of ATP-induced ion current incubated for 20 mins prior to ATP-induction measured after compound washout by two-electrode voltage clamp assay; type: cell-based; conditions: Oocyte
T2 sequence (whole entry): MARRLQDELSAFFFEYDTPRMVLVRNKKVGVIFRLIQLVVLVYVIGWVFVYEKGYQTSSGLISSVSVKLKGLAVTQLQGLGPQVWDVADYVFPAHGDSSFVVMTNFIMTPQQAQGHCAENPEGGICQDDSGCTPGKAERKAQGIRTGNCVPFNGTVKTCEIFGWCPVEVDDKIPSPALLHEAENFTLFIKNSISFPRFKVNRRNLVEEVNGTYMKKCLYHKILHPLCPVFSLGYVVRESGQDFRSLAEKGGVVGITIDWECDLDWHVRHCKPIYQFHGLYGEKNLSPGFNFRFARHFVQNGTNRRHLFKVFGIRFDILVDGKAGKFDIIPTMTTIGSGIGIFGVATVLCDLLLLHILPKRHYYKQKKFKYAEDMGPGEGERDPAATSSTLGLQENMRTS
Method in brief: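 Oocytes expressing mP2X1 were superfused with compound for 20 min before 2 μM ATP. Reversibility was checked by recording the ATP current after washout (20 min wash between ATP applications). Recordings used two-electrode voltage clamp at −70 mV in Ringer's solution, pH 7.5, 18 °C.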

[4] = target: T2, P2X purinoceptor 1 (Mus musculus); assay: (§1) Antagonist activity at mouse recombinant P2X1 receptor expressed in Xenopus oocytes assessed as inhibition of ATP-induced ion current incubated for 20 mins prior to ATP-induction by two-electrode voltage clamp assay; type: cell-based; conditions: Oocyte
Method in brief: (§2)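 Defolliculated Xenopus oocytes were injected with mouse P2X1 or human P2X3 cRNA (40 nL, 1 μg/mL), held 24 h at 18 °C in Barth's solution, then stored at 4 °C for up to 12 days. Two-electrode voltage clamp was run at Vh −70 mV with superfusion of Ringer's solution (pH 7.5, 18 °C). Compound was applied 20 min before 2 μM ATP (60–120 s), followed by 20 min washout. Mean ± SEM, n = 4 oocyte batches.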

[5] = target: T3, P2X purinoceptor 3 (Homo sapiens) (UniProt P56373); assay: Antagonist activity at human recombinant P2X3 receptor expressed in Xenopus oocytes assessed as inhibition of ATP-induced ion current at 100 nM incubated for 20 mins prior to ATP-induction by two-electrode voltage clamp assay; type: cell-based; conditions: Oocyte; method in brief: as §2
T3 sequence (whole entry): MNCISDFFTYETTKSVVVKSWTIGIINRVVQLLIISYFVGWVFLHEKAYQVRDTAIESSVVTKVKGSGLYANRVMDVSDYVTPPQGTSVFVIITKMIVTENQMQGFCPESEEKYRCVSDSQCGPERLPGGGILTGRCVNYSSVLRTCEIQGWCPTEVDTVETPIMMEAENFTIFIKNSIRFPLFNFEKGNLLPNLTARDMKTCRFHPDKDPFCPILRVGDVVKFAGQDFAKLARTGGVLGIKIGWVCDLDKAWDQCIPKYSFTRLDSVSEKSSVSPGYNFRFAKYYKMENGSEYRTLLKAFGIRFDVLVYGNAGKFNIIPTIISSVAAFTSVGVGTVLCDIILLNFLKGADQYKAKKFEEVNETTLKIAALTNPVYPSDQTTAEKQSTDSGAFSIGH

[6] = target: T2, P2X purinoceptor 1 (Mus musculus); assay: Antagonist activity at mouse recombinant P2X1 receptor expressed in Xenopus oocytes assessed as inhibition of ATP-induced ion current at 100 nM incubated for 20 mins prior to ATP-induction by two-electrode voltage clamp assay; type: cell-based; conditions: Oocyte; method in brief: as §2
[7] = target: T3, P2X purinoceptor 3 (Homo sapiens); assay: Antagonist activity at human recombinant P2X3 receptor expressed in Xenopus oocytes assessed as inhibition of ATP-induced ion current at 10 uM incubated for 20 mins prior to ATP-induction by two-electrode voltage clamp assay; type: cell-based; conditions: Oocyte; method in brief: as §2
[8] = target: T2, P2X purinoceptor 1 (Mus musculus); assay: Antagonist activity at mouse recombinant P2X1 receptor expressed in Xenopus oocytes assessed as inhibition of ATP-induced ion current at 10 uM incubated for 20 mins prior to ATP-induction by two-electrode voltage clamp assay; type: cell-based; conditions: Oocyte; method in brief: as §2
P2X purinoceptor 1 [9] = target: T4, P2X purinoceptor 1 (Homo sapiens, UniProt P51575); assay: Antagonist activity at P2X1 receptor (unknown origin)
T4 sequence (P51575 whole entry): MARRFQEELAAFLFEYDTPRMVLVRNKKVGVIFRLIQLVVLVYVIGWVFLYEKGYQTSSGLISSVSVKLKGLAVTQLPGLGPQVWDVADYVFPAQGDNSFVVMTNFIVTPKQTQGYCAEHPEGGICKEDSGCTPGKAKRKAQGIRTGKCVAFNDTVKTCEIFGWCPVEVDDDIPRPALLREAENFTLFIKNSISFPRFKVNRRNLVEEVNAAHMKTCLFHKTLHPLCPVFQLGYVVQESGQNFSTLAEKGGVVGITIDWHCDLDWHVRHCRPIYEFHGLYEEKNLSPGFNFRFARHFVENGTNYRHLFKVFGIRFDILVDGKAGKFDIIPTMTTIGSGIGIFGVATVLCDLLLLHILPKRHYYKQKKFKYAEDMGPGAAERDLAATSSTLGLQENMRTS

P2X purinoceptor 7 = target: T5, P2X purinoceptor 7 (Homo sapiens, UniProt Q99572); assay: Antagonist activity at P2X7 receptor (unknown origin)
T5 sequence (Q99572 whole entry): T1 sequence (whole entry)

P2X purinoceptor 3 = target: T6, P2X purinoceptor 3 (Homo sapiens, UniProt P56373); assay: Antagonist activity at human recombinant P2X3 receptor expressed in Xenopus oocytes assessed as inhibition of ATP-induced ion current incubated for 20 mins prior to ATP-induction by two-electrode voltage clamp assay; type: cell-based, Oocyte; method in brief: as §2
T6 sequence (P56373 whole entry): T3 sequence (whole entry)

P2X purinoceptor 1 [10] = target: T7, P2X purinoceptor 1 (Mus musculus, UniProt P51576); assay: as §1; type: cell-based, Oocyte; method in brief: as §2
T7 sequence (P51576 whole entry): T2 sequence (whole entry)

SMILES: Cc1nc(/N=N/c2cc(S(=O)(=O)O)ccc2S(=O)(=O)O)c(CCC(=O)O)c(C=O)c1O
- Ratio IC50 [1]: 0.7
- inhibition [2]: < 50%
- inhibition [3]: inactive
- inhibition [4]: Dose-dependent effect
- inhibition [5]: 40.1%
- inhibition [6]: 58.6%

SMILES: Cc1ncc(CN(CCC(=O)O)Cc2ccccc2)c(C=O)c1O
- inhibition [7]: inactive
- inhibition [8]: inactive

SMILES: Cc1ncc(CCC(=O)O)c(C(=O)O)c1O
- inhibition [7]: 15.2%
- inhibition [8]: 14.8%

SMILES: Cc1nc(/N=N/c2ccc(S(=O)(=O)O)cc2)c(CCC(=O)O)c(C=O)c1O
- inhibition [2]: < 50%
- inhibition [5]: 46.5%
- inhibition [6]: 41.8%

SMILES: Cc1ncc(CN(CCC(=O)O)Cc2ccccc2)c(C(=O)O)c1O
- inhibition [7]: inactive
- inhibition [8]: inactive

SMILES: Cc1ncc(COP(=O)(O)O)c(C=O)c1O [PYRIDOXAL PHOSPHATE ANHYDROUS]
- IC50 (P2X purinoceptor 1 [9]): 10000 nM
- inhibition [7]: 20.1%
- inhibition [8]: 13.2%

SMILES: Cc1nc(/N=N/c2ccc(C(=O)O)cc2)c(CCC(=O)O)c(C(=O)O)c1O
- inhibition [2]: < 50%
- inhibition [5]: 25.7%
- inhibition [6]: 51.7%

SMILES: Cc1ncc(CCC(=O)O)c(C=O)c1O
- inhibition [7]: 22.3%
- inhibition [8]: 19.5%

SMILES: Cc1nc(/N=N/c2ccc(S(=O)(=O)O)cc2)c(CCC(=O)O)c(C(=O)O)c1O
- inhibition [2]: < 50%
- inhibition [5]: 37.6%
- inhibition [6]: 57.6%

SMILES: Cc1nc(/N=N/c2cc(S(=O)(=O)O)ccc2S(=O)(=O)O)c(CCC(=O)O)c(C(=O)O)c1O
- inhibition [2]: < 50%
- inhibition [5]: 45.7%
- inhibition [6]: 60.2%

SMILES: Cc1nc(/N=N/c2ccc(C(=O)O)cc2)c(COP(=O)(O)O)c(C=O)c1O
- IC50 (P2X purinoceptor 7): 600 nM

SMILES: Cc1nc(/N=N/c2cc(S(=O)(=O)O)ccc2S(=O)(=O)O)c(COP(=O)(O)O)c(C=O)c1O [ISOPPADS]
- Ratio IC50 [1]: 0.3
- IC50 (P2X purinoceptor 3): 96.2 nM
- IC50 (P2X purinoceptor 1 [10]): 30.7 nM

SMILES: Cc1ncc(/C=C/C(=O)O)c(C(=O)O)c1O
- inhibition [7]: inactive
- inhibition [8]: inactive

SMILES: Cc1nc(/N=N/c2cc(S(=O)(=O)O)c3cc([N+](=O)[O-])cc(S(=O)(=O)O)c3c2)c(COP(=O)(O)O)c(C=O)c1O
- IC50 (P2X purinoceptor 7): 600 nM

SMILES: Cc1ncc(/C=C/C(=O)O)c(C=O)c1O
- inhibition [7]: 9.3%
- inhibition [8]: 7.4%

SMILES: Cc1nc(/N=N/c2ccc(C(=O)O)cc2)c(CCC(=O)O)c(C=O)c1O
- Ratio IC50 [1]: 1.6
- inhibition [2]: < 50%
- inhibition [5]: 56.3%
- inhibition [6]: 48.5%
